Results reported in ChEMBL document CHEMBL1777741, “Design of a potent, soluble glucokinase activator with increased pharmacokinetic half-life” (Bioorg Med Chem Lett, 2011).
pEC50: −log10 of the molar value. Converted amounts (≈) assume the structure as drawn.

Key:
[1] = in vivo; conditions: CR-Han Wistar, rat, iv, 1 mg/kg
[2] = in vitro; conditions: rat, plasma
[3] = molecular target: T1, Hexokinase-4 (Homo sapiens, UniProt P35557); assay: Activation of His-tagged recombinant glucokinase expressed in Escherichia coli using [14C]-glucose substrate by […]
T1 sequence (P35557 whole entry): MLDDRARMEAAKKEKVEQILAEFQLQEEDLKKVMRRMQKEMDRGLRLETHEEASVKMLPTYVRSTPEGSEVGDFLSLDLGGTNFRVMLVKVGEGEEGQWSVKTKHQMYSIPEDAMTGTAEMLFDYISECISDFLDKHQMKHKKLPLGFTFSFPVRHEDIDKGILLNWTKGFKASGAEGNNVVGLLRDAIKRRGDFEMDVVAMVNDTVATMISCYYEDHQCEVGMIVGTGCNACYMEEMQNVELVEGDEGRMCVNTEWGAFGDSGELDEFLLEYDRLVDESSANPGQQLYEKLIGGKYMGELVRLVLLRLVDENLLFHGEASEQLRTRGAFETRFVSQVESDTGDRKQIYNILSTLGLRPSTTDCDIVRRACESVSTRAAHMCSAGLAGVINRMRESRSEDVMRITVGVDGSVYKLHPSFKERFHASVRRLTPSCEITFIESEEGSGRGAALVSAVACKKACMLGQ

[4] = Percentage unbound in human plasma; type: ADME, cell-free
Procedure, shortened: (§1)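 Unbound fraction in plasma was measured by equilibrium dialysis and reported as percentage free.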

[5] = Bioavailability in rat; type: ADME, organism-based; conditions: in vivo
[6] = Clearance in dog; type: ADME, organism-based, Canis lupus familiaris; conditions: in vivo
[7] = Intrinsic clearance in rat hepatocytes measured per 10^6 cells; type: ADME, cell-based, Liver, Hepatocyte
[8] = Intrinsic clearance in human hepatocytes measured per 10^6 cells; type: ADME, cell-based, Liver, Hepatocyte
[9] = Bioavailability in dog; type: ADME, organism-based, Canis lupus familiaris; conditions: in vivo
[10] = Half life in rat; type: ADME, organism-based; conditions: in vivo
[11] = Intrinsic clearance in dog hepatocytes measured per 10^6 cells; type: ADME, cell-based, Canis lupus familiaris, Liver, Hepatocyte
[12] = Half life in dog; type: ADME, organism-based, Canis lupus familiaris; conditions: in vivo
[13] = Solubility of the compound; type: physicochemical
[14] = Percentage unbound in dog plasma; type: ADME, cell-free, Canis lupus familiaris
Procedure, shortened: as §1

Row | Structure (SMILES) | clearance [1] [mL/min/kg] | fraction unbound [2] | pEC50 [3] | other results
1 | COC[C@H](C)Oc1cc(O[C@@H](C)Cc2ccc(F)cc2)cc(C(=O)Nc2ccc(C(=O)O)cn2)c1 | 1 | 0.0025 | 7.40 | –
2 | COC[C@H](C)Oc1cc(O[C@@H](C)Cc2ccccc2OC)cc(C(=O)Nc2ccc(C(=O)O)cn2)c1 | 6.1 | 0.0042 | – | –
3 | COC[C@H](C)Oc1cc(O[C@@H](C)Cc2ccc(Cl)o2)cc(C(=O)Nc2ccc(C(=O)O)cn2)c1 | 1.6 | 0.0025 | 7.52 | –
4 | COCC(C)(C)Oc1cc(O[C@@H](C)Cc2ccccc2)cc(C(=O)Nc2ccc(C(=O)O)cn2)c1 | – | 0.0042 | < 5.00 | –
5 | C[C@@H](Cc1ccccc1)Oc1cc(OC2CCOCC2)cc(C(=O)Nc2ccc(C(=O)O)cn2)c1 | – | 0.0109 | < 5.00 | –
6 | COC[C@H](C)Oc1cc(OC[C@H](C)c2ccccc2)cc(C(=O)Nc2ccc(C(=O)O)cn2)c1 | 2.9 | 0.0033 | 7.15 | –
7 | CC(C)Oc1cc(OC2Cc3ccccc3C2)cc(C(=O)Nc2ccc(C(=O)O)cn2)c1 | 1.6 | 0.001 | 7.00 | –
8 | CC(C)Oc1cc(Oc2ccccc2)cc(C(=O)Nc2ccc(C(=O)O)cn2)c1 | 0.2 | 0.0021 | – | –
9 | COC[C@H](C)Oc1cc(Oc2ccc(S(C)(=O)=O)cc2)cc(C(=O)Nc2ccc(C(=O)O)cn2)c1 | 8.2 | 0.0738 | 7.22 | –
10 | COC[C@H](C)Oc1cc(O[C@@H](C)Cc2ccccc2)cc(C(=O)Nc2ccc(C(=O)O)cn2)c1 | 1.9 | 0.004 | – | fraction unbound [4]: 0.0044; hepatocyte CLint [7]: < 1 µL/min/1e6 cells; hepatocyte CLint [8]: < 1 µL/min/1e6 cells; half-life [10]: 270 min; hepatocyte CLint [11]: < 1 µL/min/1e6 cells; half-life [12]: 84 min; fraction unbound [14]: 0.0146
11 | CC(C)Oc1cc(O[C@@H](C)Cc2ccccc2)cc(C(=O)Nc2ccc(C(=O)O)cn2)c1 | 3.3 | 0.0023 | – | –
12 | CC(C)Oc1cc(O[C@@H](C)c2ccccc2)cc(C(=O)Nc2ccc(C(=O)O)cn2)c1 | 0.6 | 0.0035 | 6.82 | –

Now from value to compound, other results behind:

Row | clearance [1] [mL/min/kg] | fraction unbound [2] | pEC50 [3] | Structure (SMILES) | other results
13 | 1.1 | 0.001 | – | COC[C@H](C)Oc1cc(O[C@@H](C)Cc2cc(F)cc(F)c2)cc(C(=O)Nc2ccc(C(=O)O)cn2)c1 | –
14 | 0.4 | 0.0055 | 6.80 | COC[C@H](C)Oc1cc(Oc2ccccc2)cc(C(=O)Nc2ccc(C(=O)O)cn2)c1 | –
15 | 3.2 | 0.0069 | 7.22 | COC[C@H](C)Oc1cc(Oc2ccc(OC)cc2)cc(C(=O)Nc2ccc(C(=O)O)cn2)c1 | –
16 | 0.8 | 0.0016 | 6.96 | COC[C@H](C)Oc1cc(Oc2cccc(Cl)c2)cc(C(=O)Nc2ccc(C(=O)O)cn2)c1 | –
17 | 0.9 | 0.0012 | – | COC[C@H](C)Oc1cc(Oc2ccc(Cl)cc2)cc(C(=O)Nc2ccc(C(=O)O)cn2)c1 | –
18 | 0.2 | 0.0021 | 6.74 | COC[C@H](C)Oc1cc(Oc2cccc(F)c2)cc(C(=O)Nc2ccc(C(=O)O)cn2)c1 | –
19 | – | 0.0122 | 6.40 | COC[C@H](C)Oc1cc(Oc2cccc(N(C)C)c2)cc(C(=O)Nc2ccc(C(=O)O)cn2)c1 | –
20 | 0.1 | 0.0023 | 7.05 | COC[C@H](C)Oc1cc(Oc2cc(F)cc(F)c2)cc(C(=O)Nc2ccc(C(=O)O)cn2)c1 | fraction unbound [4]: 0.0055; bioavailability [5]: 97%; clearance [6]: 5.2 mL/min/kg; hepatocyte CLint [7]: < 1 µL/min/1e6 cells; hepatocyte CLint [8]: < 1 µL/min/1e6 cells; bioavailability [9]: > 100%; half-life [10]: 948 min; hepatocyte CLint [11]: < 1 µL/min/1e6 cells; half-life [12]: 294 min; solubility [13]: 841 µM (≈ 386 µg/mL); fraction unbound [14]: 0.0159
